A selection: hits, their analogues and other compounds. The true share with any hit is near 2.2%.
Runt-SMMHC FRET: inhibitors of human RUNX1 Runt domain binding to CBFb-SMMHC. Cerulean-Runt/Venus-CBFb-SMMHC FRET ratio 530/480, 1 h. inhibition, % at 20 µM. 220,000 compounds, 0.74% hits. Q01196+Q13951;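 active = mean inhibition across duplicate retests at 20 µM reaching about 50%, limit read from the data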;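 also: inhibitors lower the FRET ratio by blocking Runt binding to CBFb-SMMHC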
TbHK1 inh: blocks Trypanosoma brucei hexokinase 1 activity | 220,000 compounds, 0.11% hits | inhibition, % at 10 µM | AID 1430 | recombinant TbHK1, G6PDH-coupled NADH A340;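 active = inhibition of 50% or more in the single-dose primary screen; inactive = inhibition below 50%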
RanGTP-Imp inh: inhibitors of RanGTP-importin-beta interaction, primary screen, biochemical, FRET, CFP-Ran, YFP-importin-beta, homogeneous; cell-free CFP-Ran/YFP-importin-beta FRET ratio; inhibition, % (no concentration beside the values); 300,000 compounds, 1.1% hits; AID 2216;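 active = more than half of the replicate wells show a fall in the fluorescence ratio signal beyond about 16%, limit read from the data, passing the limit was not always enough; inconclusive = exactly half of the replicate wells pass the set limit; inactive = fewer than half of replicates pass the limit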
14-3-3 Bad PPI: disrupts binding of bovine 14-3-3 zeta to phospho-Bad peptide | inhibition, % at 21.7 µM | 220,000 compounds, 0.71% hits | TR-FRET 14-3-3zeta/Dy647-pBad peptide displacement, 1 h;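 active = inhibition above about 70%, limit read from the data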
Target sequence (P63103 whole entry, looked up): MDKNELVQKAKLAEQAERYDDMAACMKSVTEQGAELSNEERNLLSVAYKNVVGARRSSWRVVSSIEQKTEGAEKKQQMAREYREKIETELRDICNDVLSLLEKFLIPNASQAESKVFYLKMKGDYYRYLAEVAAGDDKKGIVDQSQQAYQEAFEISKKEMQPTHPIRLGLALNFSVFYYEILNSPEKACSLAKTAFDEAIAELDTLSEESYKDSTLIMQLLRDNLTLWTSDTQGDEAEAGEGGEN
Hck-Nef inh: blocks Nef-activated human Hck kinase. P08631. inhibition, % at 20 µM. AID 463187. Recombinant Hck-YEEI plus Nef, Z-Lyte FRET kinase assay. 220,000 compounds, 0.68% hits;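 active = Hck-Nef kinase inhibition above about 50%, limit read from the data; inactive = inhibition below that limit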
Target sequence (P08631 whole entry, looked up): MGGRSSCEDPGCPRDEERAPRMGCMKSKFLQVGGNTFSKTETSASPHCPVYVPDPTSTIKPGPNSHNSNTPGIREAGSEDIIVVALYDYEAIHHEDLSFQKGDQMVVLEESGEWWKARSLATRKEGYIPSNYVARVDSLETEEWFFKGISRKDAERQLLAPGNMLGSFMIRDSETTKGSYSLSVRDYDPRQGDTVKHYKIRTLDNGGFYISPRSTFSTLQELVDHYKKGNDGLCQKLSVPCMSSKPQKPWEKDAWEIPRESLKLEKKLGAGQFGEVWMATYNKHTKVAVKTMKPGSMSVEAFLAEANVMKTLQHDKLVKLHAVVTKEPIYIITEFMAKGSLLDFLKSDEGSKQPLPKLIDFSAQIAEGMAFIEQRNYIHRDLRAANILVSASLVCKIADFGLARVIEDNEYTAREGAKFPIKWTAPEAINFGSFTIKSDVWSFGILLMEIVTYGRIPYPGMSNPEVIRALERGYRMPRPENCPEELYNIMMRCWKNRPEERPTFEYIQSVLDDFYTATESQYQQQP
Runt-CBFb FRET: blocks binding of human RUNX1 Runt domain to CBFb | Q01196+Q13951 | Cerulean-Runt/Venus-CBFb FRET ratio 530/480, 1 h | inhibition, % at 20 µM | 220,000 compounds, 0.46% hits | AID 1496;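 active = inhibition over about 50% at 20 µM in the single-dose screen, limit read from the data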
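Measured by: fluorescence energy transfer, 422 nm excitation, 530/480 nm emission; test system: Cerulean-tagged RUNX1 Runt domain (FRET donor) fusion protein; buffer or medium: Tris pH 7.5 buffer with BSA; compound: one dose, 20 µM compound, 1% DMSO; times: two 1 h room-temperature incubations shielded from light; benchmarks: unlabeled CBFb 5 µM, positive control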
Numbers stand for hits; [ ] = another dose, or the depositor's remark.

Results for Nc1c(Cl)ncnc1N/N=C/c1ccccn1 ?
Runt-SMMHC FRET: 78; TbHK1 inh: inactive; 14-3-3 Bad PPI: inactive; Hck-Nef inh: inactive; Runt-CBFb FRET: inactive

How did CCOC(=O)CCc1c(C)c2ccc(O)cc2oc1=O do in these assays?
Runt-SMMHC FRET: 91; TbHK1 inh: inactive; RanGTP-Imp inh: inactive; 14-3-3 Bad PPI: inactive; Hck-Nef inh: 90; Runt-CBFb FRET: inactive

What do the screens show for `CCc1nc(SCC(=O)NC2CCCC2)c2oc3ccccc3c2n1`?
RanGTP-Imp inh: inactive

Results for Cc1cc(=O)c(C(=O)O)nn1-c1ccccc1Cl ?
RanGTP-Imp inh: inactive

Results for Cc1noc(NS(=O)(=O)c2ccc(N3Cc4ccccc4C3=O)cc2)c1C ?
Runt-SMMHC FRET: inactive; TbHK1 inh: inactive; RanGTP-Imp inh: inconclusive; 14-3-3 Bad PPI: active[fluorescence artefact?]; Hck-Nef inh: inactive; Runt-CBFb FRET: inactive

Results for COc1cccc(C2C=C(c3ccc(Br)s3)Nc3ncnn32)c1OC (stereo not given) ?
Runt-SMMHC FRET: 63.3; TbHK1 inh: inactive; RanGTP-Imp inh: inactive; 14-3-3 Bad PPI: inactive; Hck-Nef inh: inactive; Runt-CBFb FRET: inactive

What do the screens show for `COC(=O)CCC(=O)OC1(C)C(=O)C=C2C=C(C3CC3)N(Cc3ccc4c(c3)OCO4)C=C2C1=O` (stereo not given)?
Runt-SMMHC FRET: inactive; TbHK1 inh: inactive; RanGTP-Imp inh: inactive; 14-3-3 Bad PPI: inactive; Hck-Nef inh: inactive; Runt-CBFb FRET: inactive

Results for CCOCCCNC(=S)N1CCCN(c2nc3cc(C)ccc3cc2C#N)CC1 ?
Runt-SMMHC FRET: 76; TbHK1 inh: inactive; RanGTP-Imp inh: inactive; 14-3-3 Bad PPI: inactive; Hck-Nef inh: inactive; Runt-CBFb FRET: inactive

How did CCN1CCS/C1=C\C=C\C1=[N+](CC)CCS1 do in these assays?
TbHK1 inh: inactive; RanGTP-Imp inh: inactive; 14-3-3 Bad PPI: inactive; Hck-Nef inh: inactive; Runt-CBFb FRET: 128.1

How did COc1ccc(NC(=O)CSc2nc(NS(=O)(=O)c3ccccc3)cc(=O)[nH]2)cc1 do in these assays?
Runt-SMMHC FRET: inactive; TbHK1 inh: inactive; RanGTP-Imp inh: inactive; 14-3-3 Bad PPI: 75; Hck-Nef inh: inactive; Runt-CBFb FRET: inactive

What do the screens show for `Cc1ccc(C2NC(=O)c3c(sc4c3CCN(C)C4)N2)o1` (stereo not given)?
Runt-SMMHC FRET: 71.7; TbHK1 inh: inactive; RanGTP-Imp inh: 105.7; 14-3-3 Bad PPI: inactive; Hck-Nef inh: inactive; Runt-CBFb FRET: 88.0

How did CCN1CCN(c2cc(SC(C)C)nc(-c3ccc(OC)cc3)n2)CC1 do in these assays?
Runt-SMMHC FRET: inactive; TbHK1 inh: inactive; RanGTP-Imp inh: inactive; 14-3-3 Bad PPI: 71[fluorescence artefact?]; Hck-Nef inh: inactive; Runt-CBFb FRET: inactive

How did COc1ccc(N2CCN(CCCNC(=O)Cn3c(=O)c4cccn4c4cccnc43)CC2)cc1 do in these assays?
RanGTP-Imp inh: inactive

Results for O=C(c1cccn2c(=O)c3cc4ccccc4cc3nc12)N1CCN(c2ccccc2)CC1 ?
Runt-SMMHC FRET: inactive; TbHK1 inh: inactive; RanGTP-Imp inh: inactive; 14-3-3 Bad PPI: inactive; Hck-Nef inh: inactive; Runt-CBFb FRET: inactive

Results for COc1cccc(CNc2ccc(F)c(Cl)c2)c1 ?
Runt-SMMHC FRET: inactive; TbHK1 inh: inactive; RanGTP-Imp inh: inactive; 14-3-3 Bad PPI: 78; Hck-Nef inh: inactive; Runt-CBFb FRET: inactive

Results for COc1ccccc1NC(=O)C1CC(C)OC1=O (stereo not given) ?
RanGTP-Imp inh: inactive

How did Cc1ccc2nc(NC(=O)c3ccc4ncsc4c3)sc2c1 do in these assays?
Runt-SMMHC FRET: inactive; TbHK1 inh: inactive; RanGTP-Imp inh: inactive; 14-3-3 Bad PPI: inactive; Hck-Nef inh: inactive; Runt-CBFb FRET: inactive

What do the screens show for `CN1CCc2c(sc(NC(=O)Cc3ccccc3)c2C#N)C1`?
RanGTP-Imp inh: 164

What do the screens show for `CC(C)C(NC(=O)c1cccs1)C(=O)NC1CCCCC1` (stereo not given)?
RanGTP-Imp inh: inactive

What do the screens show for `O=c1[nH]c2cc3c(cc2cc1CN(Cc1nnnn1CC1CCCO1)C1CCCC1)OCO3` (stereo not given)?
Runt-SMMHC FRET: inactive; TbHK1 inh: inactive; RanGTP-Imp inh: inactive; 14-3-3 Bad PPI: inactive; Hck-Nef inh: inactive; Runt-CBFb FRET: inactive

How did COc1ccc(/C=C/C(=O)c2ccc(Cl)cc2)c(OC)c1 do in these assays?
Runt-SMMHC FRET: inactive; TbHK1 inh: inactive; RanGTP-Imp inh: 20; 14-3-3 Bad PPI: inactive; Hck-Nef inh: inactive; Runt-CBFb FRET: inactive

Results for Cc1ccccc1NC(=O)c1ccc(Cl)c(NC(=O)c2cccnc2)c1 ?
Runt-SMMHC FRET: inactive; TbHK1 inh: inactive; RanGTP-Imp inh: inactive; 14-3-3 Bad PPI: inactive; Hck-Nef inh: inactive; Runt-CBFb FRET: inactive

What do the screens show for `CCCCC1C(C#N)=C(C)NC2=C1C(=O)CC(C)(C)C2` (stereo not given)?
Runt-SMMHC FRET: 69; TbHK1 inh: inactive; RanGTP-Imp inh: inactive; 14-3-3 Bad PPI: inactive; Hck-Nef inh: inactive; Runt-CBFb FRET: inactive

What do the screens show for `Cn1c(CNC(=O)CNS(=O)(=O)c2ccc(F)cc2F)cc(=O)n(C)c1=O`?
RanGTP-Imp inh: inactive

How did CCOc1ccc(S(=O)(=O)N/N=C2/CC(c3ccccc3)Oc3ccccc32)cc1 (stereo not given) do in these assays?
Runt-SMMHC FRET: inactive; TbHK1 inh: inactive; RanGTP-Imp inh: inactive; 14-3-3 Bad PPI: inactive; Hck-Nef inh: inactive; Runt-CBFb FRET: inactive

How did Cn1c2c(c(=O)n(C)c1=O)C(c1ccc(Cl)cc1)C(C#N)=C(N)O2 (stereo not given) do in these assays?
Runt-SMMHC FRET: inactive; TbHK1 inh: inactive; RanGTP-Imp inh: inactive; 14-3-3 Bad PPI: inactive; Hck-Nef inh: inactive; Runt-CBFb FRET: inactive

What do the screens show for `CC(C)(C)c1nc(SCC(=O)c2ccccc2)c2ccccc2n1`?
Runt-SMMHC FRET: inactive; TbHK1 inh: inactive; RanGTP-Imp inh: inactive; 14-3-3 Bad PPI: inactive; Hck-Nef inh: inactive; Runt-CBFb FRET: inactive

Results for NC(=S)Cc1nc(-c2ccccc2)cs1 ?
Runt-SMMHC FRET: inactive; TbHK1 inh: inactive; RanGTP-Imp inh: 30; 14-3-3 Bad PPI: inactive; Hck-Nef inh: inactive; Runt-CBFb FRET: inactive

How did CCN(CC)CCCN1C(=O)C(O)=C(C(=O)c2cc3ccccc3o2)C1c1ccccn1 (stereo not given) do in these assays?
Runt-SMMHC FRET: inactive; TbHK1 inh: inactive; 14-3-3 Bad PPI: inactive; Hck-Nef inh: inactive; Runt-CBFb FRET: inactive

Results for C=CCSc1nc2c(cc1C#N)CCC2 ?
Runt-SMMHC FRET: inactive; TbHK1 inh: inactive; RanGTP-Imp inh: inactive; 14-3-3 Bad PPI: 90[fluorescence artefact?]; Hck-Nef inh: inactive; Runt-CBFb FRET: inactive

How did O=C(c1cnn(C(=O)c2ccccc2)c1)c1ccccc1O do in these assays?
Runt-SMMHC FRET: inactive; TbHK1 inh: inactive; RanGTP-Imp inh: inactive; 14-3-3 Bad PPI: inactive; Hck-Nef inh: 62; Runt-CBFb FRET: inactive

Results for CCN1CCN(CCCNC(=O)c2ccc(CS(=O)c3ccc(Br)cc3)o2)CC1 (stereo not given) ?
RanGTP-Imp inh: inactive

What do the screens show for `COc1ccc(-c2csc(=NCCO)n2-c2ccccc2)cc1`?
RanGTP-Imp inh: inactive
